Source: PubChem BioAssay (several laboratories)
This is a sample that favours compounds with a hit; in the whole collection about 2% have one here.
NCF1 inh: p47phox/p22phox peptide binding inhibitors, primary screen, biochemical, uHTS, NADPH oxidase regulatory subunit | Neutrophil cytosol factor 1 (Homo sapiens), P14598 | fluorescence polarization, 2 h | inhibition, % at 24.7 µM | actives 0.53% (n = 220,000);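 further: 0% = p47phox with labelled peptide and 100% = labelled peptide alone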
Hck-Nef inh: inhibitors of Nef-activated human Hck kinase, primary screen, biochemical, Z-Lyte FRET, 384-well, Hck-YEEI; Tyrosine-protein kinase HCK (Homo sapiens), P08631; Recombinant Hck-YEEI plus Nef, Z-Lyte FRET kinase assay; inhibition, % at 20 µM; actives 0.68% (n = 220,000); AID 463187, 2010;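 active means Hck-Nef kinase inhibition above about 50%, limit read from the data; inactive means inhibition below that limit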;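 further: 0% = DMSO with Hck plus Nef and 100% = Hck alone without Nef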
Diaphorase act: compounds boosting diaphorase resazurin reduction – biochemical, uHTS, resorufin fluorescence, counter-screen for diaphorase-coupled primary assays, primary screen; activation factor at 20 µM; actives 0.005% (n = 190,000); Diaphorase/resazurin coupled assay, 16 min; stronger effect = higher value; 1 = vehicle wells, 0 = NADH-free wells;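 active means diaphorase activity raised at least twofold by the compound at 20 µM; inactive means activation factor below 2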
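Test system: Clostridium kluyveri diaphorase, purified enzyme. Buffer or medium: 50 mM HEPES pH 7.4 buffer plus MgCl2 and Tween 20. Also added: 0.114 mM NADH and 0.1 mM resazurin, final amounts. Dosing: compound 20 µM once, DMSO 1%. Schedule: 16 min enzyme reaction, ambient temperature. Detection: fluorescence of resorufin, 544 nm excitation, 590 nm emission.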
eIF4E-4G inh: eIF4E–eIF4G protein interaction inhibitors, primary screen, biochemical, uHTS, TR-FRET, eIF4GI fragment; actives 0.37% (n = 220,000); TR-FRET eIF4E-eIF4GI(517-606) binding, 2 h; inhibition, % at 21.7 µM; Eukaryotic translation initiation factor 4E (Mus musculus) + Eukaryotic translation …;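 further: 0% = full FRET control wells and 100% = background wells lacking eIF4GI fragment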
14-3-3 Bad inh: inhibitors of 14-3-3 zeta/Bad binding, primary screen, biochemical, TR-FRET, bovine 14-3-3 zeta; 14-3-3 protein zeta/delta (Bos taurus), P63103; TR-FRET 14-3-3zeta/Dy647-pBad peptide displacement, 1 h; inhibition, % at 21.7 µM; actives 0.71% (n = 220,000);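 active means inhibition above about 70%, limit read from the data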;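 further: 0% = full 14-3-3 plus peptide FRET controls and 100% = background without 14-3-3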
The depositor's hits bear a star; / = no result shown; [ ] = another dose, or the depositor's remark.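 How the source made its calls, unless noted: active means inhibition above about 30% (limit read from the data); inactive means the rest.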

SMILES	NCF1 inh	Hck-Nef inh	Diaphorase act	eIF4E-4G inh	14-3-3 Bad inh
CC(C)N(C(=O)CSc1nnnn1-c1ccc2c(c1)OCO2)C(C)C	-10	29	0.8	0	-11
NC(N)=N/N=C/c1ccc(OCc2ccc(Cl)cc2)cc1	54*	7	1.5	8	87*[fluorescence artefact?]
c1ccc(-c2nc(N3CCN(c4ccccc4)CC3)nc(-n3ccnc3)n2)cc1	58*	21	1	5	6
O=C(CNCC1CCCO1)N1CCN(S(=O)(=O)c2ccc3ccccc3c2)CC1 (configuration not stated)	-7	0	0.9	6	73*
O=C(c1cccs1)C1CCCN(Cc2nc(Cc3ccccc3F)no2)C1 (configuration not stated)	13	4	0.6	1	4
CCCCSc1nn[nH]n1	-7	5	0.9	-1	76*
COc1ccc(CN(CCN2CCOCC2)C(=O)c2c(F)cccc2F)cc1OC	-10	1	0.9	-3	80*
COc1ccc(NC(=O)c2cc(-c3ccco3)nc3ccccc23)cc1S(=O)(=O)N1CCOCC1	-5	33	/	38*	49
O=C(CSc1nc(-c2ccccc2)nc2c1Cc1ccccc1O2)Nc1ccc(C(=O)O)cc1	-101	24	0.6	60*	94*
COc1ccc(NC(=S)NNc2ccc(S(=O)(=O)Nc3ccccc3C(=O)O)cc2[N+](=O)[O-])cc1	11	-5	/	9	14
CC(=O)Oc1ccc2c(c1)O/C(=C\c1ccncc1)C2=O	-22	-34	/	3	-13
COc1ccc(-n2c(Cc3cccn3C)nnc2SCC(=O)Nc2cccc(F)c2)cc1	-5	-4	1	62*[fluorescence artefact?]	6
CC(C)CC1NC(=O)N(Cc2nc3ccccc3s2)C1=O (configuration not stated)	-13	31	/	0	-2
O=C(CSc1ccccn1)N1CCN(C(=O)CSc2ccccn2)CC1	/	/	0.9	/	/
Cn1ccnc1SCCNC(=O)CCc1nnc(CCc2ccccc2)o1	0	17	0.8	2	-8
CCN1C(=O)/C(=C\c2nc3ccccc3c(=O)n2-c2ccccc2)c2ccccc21	0	4	0.6	-6	78*[fluorescence artefact?]
O=C(OCC(=O)c1ccccc1Br)c1ccncc1	-4	-3	0.9	1	3
O=C(O)/C(=C\C(=O)c1ccccc1)Nc1ccccc1	-8	9	/	1	5
Cc1[nH]c(=S)c(C#N)c(-c2ccccc2)c1C(=O)Nc1ccccc1	-10	10	/	32*	-3
CC1CCc2c(sc3ncnc(N4CCOCC4)c23)C1 (configuration not stated)	-7	5	0.9	-5	5
CCN(C(=O)CSc1nnc(-c2ccncc2)n1Cc1ccccc1)C1CCS(=O)(=O)C1 (configuration not stated)	-5	23	0.9	2	-15
CCN1C(=O)C2C(c3ccc(O)c(OC)c3)NC(C)(C(=O)OC)C2C1=O (configuration not stated)	38*	0	0.9	8	-9
O=C(Nc1nc(-c2ccccc2)cs1)c1ccco1	-15	2	/	66*	10
CC(=O)Nc1ccc(S(=O)(=O)C(C#N)c2nc3ccccc3nc2NCCO)cc1 (configuration not stated)	-9	148*	/	2	2
CCNc1ccc(C(=O)OCC(=O)NC(C)c2ccccc2)cc1[N+](=O)[O-] (configuration not stated)	0	3	0.9	46*	-11
SMILES	NCF1 inh	Hck-Nef inh	Diaphorase act	eIF4E-4G inh	14-3-3 Bad inh
CC(=O)Nc1nnc(CSCc2ccccc2F)s1	1	-1	/	2	1
O=C(/C=C/c1ccc(Br)cc1)c1ccc(NC(=O)c2ccco2)cc1	-1	18	1	1	77*[fluorescence artefact?]
c1ccc(-c2oc3ncnc(NCCCn4ccnc4)c3c2-c2ccccc2)cc1	-8	19	1.1	3	-4
O=c1c(Cc2ccccc2)c(O)ccn1Cc1ccco1	-7	10	0.9	0	-10
CSc1nc(-c2ccco2)nn1S(=O)(=O)c1ccccc1	-3	0	0.8	20	81*
O=C1/C(=C\c2ccco2)SC(=S)N1c1ccc(O)cc1	-21	72*	0.9	-2	2
COc1ccc(/C=C(/NC(=O)c2ccco2)C(=O)N2CCc3ccccc32)cc1OC	-6	2	/	-6	2
CCN(CC)c1c([N+](=O)[O-])c(=O)n(CC)c2ccccc12	-17	34	/	1	2
CCOC(=O)c1ccc(-c2ccc(/C=N/NC(=O)CN(c3cccc(C)c3)S(C)(=O)=O)o2)cc1	31*	20	1	2	15
CCN1/C(=N\N)c2cccc3cccc1c23	-55	-13	0.8	-5	-1
CCCc1cc(=O)oc2cc(C)cc(O)c12	147*	-6	0.9	/	/
O=C(O)CCC(=O)N(Cc1ccco1)C1CC(=O)N(c2ccccc2)C1=O (configuration not stated)	-8	17	/	-4	-1
CCOc1cc(N2CCOCC2)c(OCC)cc1NC(=O)c1cc(-c2ccco2)nc2ccccc12	30*	1	0.8	8	63
CCCC(C)NCC(=O)Nc1ccccc1-c1ccccc1 (configuration not stated)	-19	3	0.8	-7	72*
N#C/C(=C(/O)Cc1ccccc1)P(=O)(c1ccccc1)c1ccccc1	-8	16	/	2	10
O=C(CCO)c1ccc(O)cc1	-14	26	0.8	10	75*
CCC1CN(C(=O)Nc2ccc(C)cc2)c2cc(C)ccc2O1 (configuration not stated)	-2	11	0.9	-5	-8
O=C(OCc1ccccc1)/C(=C/c1ccc(Cl)cc1)NC(=O)c1ccccc1Cl	-3	0	0.8	0	80*
COc1ccccc1NC(=O)N1CCCC1C(=O)Nc1nnc(C(C)C)s1 (configuration not stated)	3	0	0.9	7	78*[fluorescence artefact?]
N#CCCN(C(=S)NC(=O)c1ccco1)c1ccccc1F	-1	13	1	-1	-5
CCCCNC(=O)COC(=O)c1ccc(N(C)C)cc1	0	-1	0.9	3	-2
Cc1ccc(C(c2nnnn2CS(=O)(=O)c2ccc(C)cc2)N2CCCC2)cc1 (configuration not stated)	39*	-1	1.2	4	-4
